Reference: PMC8525972 (mAbs, 2021)

Columns and labels:
[1] = biological target: adalimumab biosimilar IgG1 (Homo sapiens, UniProt P01857); test: Fluorescence intensity, adalimumab biosimilar in CHO cell culture fluid; type: binding
In short: (§1)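 CHO-S cells grown in CD CHO medium with 4 mM L-glutamine to 3.31 × 10^6 cells/mL at 96.1% viability. Fluid clarified by 8000×g for 30 min, then 0.2 µm filtration. Antibody spiked into this fluid and mixed 1:1 with 100 nM Fc-III probe in PBS; read immediately at Ex 485/Em 535 nm. Detection limit is signal above blank + 3 StdDev of blank.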

[2] = tested on: IgG; conditions: cited from earlier work
[3] = tested on: polyclonal human IgG; test: Fluorescence polarization, human IgG in CHO cell culture fluid; type: binding; conditions: 100 nM probe in CHO-CCF
[4] = tested on: human IgG; test: Fluorescence polarization mix-and-read assay, human IgG titration; type: binding; conditions: 50 nM probe, human IgG 0 to 2.5 g/L
In short: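 Fluorescein-labelled probes (Fc-III peptide, protein G, peptide-H) at 50 nM mixed with human IgG at 0–2.5 g/L in PBS. Polarisation read immediately at Ex 485/Em 535 nm. mP is (I∥ − I⊥)/(I∥ + I⊥) × 1000. Curves fitted with a 4-parameter logistic.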

[5] = tested on: murine-IgG1; test: Fluorescence intensity, murine IgG1 in CHO cell culture fluid; type: binding
In short: as §1

[6] = tested on: human IgG; conditions: ref [40],[41]; cited from earlier work
[7] = tested on: murine IgG1; conditions: ref [41]; cited from earlier work
[8] = tested on: polyclonal human IgG; test: Fluorescence intensity, human IgG in CHO cell culture fluid; type: binding
In short: as §1

[9] = Fluorescence intensity of probe with hydroxypropyl-β-cyclodextrin; type: physicochemical; conditions: 50 nM probe; increasing HP-β-cyclodextrin
[10] = tested on: human IgG; test: Fluorescence intensity mix-and-read assay, human IgG titration; type: binding
In short: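 Human IgG (0–2.5 g/L) diluted in PBS and mixed 1:1 with fluorescein-Ahx-labelled Fc-III peptide probe in PBS; probe tested at 25–500 nM, and at 50 nM and 2000 nM for linear quantitation. Plate read immediately, intensity at Ex 485/Em 535 nm. Normalised intensity is the fold change over probe alone without IgG.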

[11] = tested on: human-IgG; test: SpA competition with Fc-III probe/human IgG mixture, fluorescence intensity; type: binding; conditions: IgG 0.005 g/L (30 nM), Fc-III probe 50 nM, 120 min
In short: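 Unlabelled SpA serially diluted in PBS and added at 0.02 nM–1 µM final to human IgG (33 nM, 0.005 g/L) plus Fc-III probe (50 nM). PBS alone served as negative control. Incubated 120 min for equilibration, then fluorescence intensity read at Ex 485/Em 535 nm.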

[12] = tested on: IgG; conditions: ref [16],[17]; cited from earlier work

Sequence of adalimumab biosimilar IgG1 (P01857 1-330 isoform P01857-1, other chains not shown): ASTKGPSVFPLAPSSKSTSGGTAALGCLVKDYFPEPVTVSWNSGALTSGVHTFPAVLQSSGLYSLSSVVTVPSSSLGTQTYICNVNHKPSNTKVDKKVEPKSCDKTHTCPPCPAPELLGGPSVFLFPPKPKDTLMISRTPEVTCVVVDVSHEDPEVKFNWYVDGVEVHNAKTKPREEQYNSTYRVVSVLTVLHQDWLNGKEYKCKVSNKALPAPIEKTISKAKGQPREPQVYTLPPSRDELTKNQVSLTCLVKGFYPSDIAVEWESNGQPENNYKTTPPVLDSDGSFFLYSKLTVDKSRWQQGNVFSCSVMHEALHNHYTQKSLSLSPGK

Fluorescein-Ahx-DCAWHLGELVWCT-NH2 (disulfide) [Fc-III probe]
Fluorescence intensity increase ([1]; 100 nM probe in CHO-CCF, 2.5 g/L adalimumab (IgG1 mAb)): ~ 1.8 fold
Adalimumab biosimilar detected down to ([1]; CHO cell culture fluid, fluorescence intensity): 100 ng/mL
Binding affinity for IgG, Fc-III versus SpG [2]: comparable binding affinity for IgG
Polarization changes, human IgG versus adalimumab biosimilar [3]: nearly identical fluorescence polarization changes
Polarization dynamic range, difference between bound and free probe (Δ mP) ([4]; 96-well plate, Ex 485 nm/Em 535 nm): 260 mP
Lowest IgG concentration required to produce half-maximal response ([4]; fluorescence polarization): 0.001 g/L
Detection limit ([5]; murine IgG1, 100 nM probe in CHO-CCF): 0.1 g/L
Detection limit for murine IgG1 relative to human IgG ([5]; murine IgG1 versus human IgG): 1000 times
Binding of human IgG (subtypes 1–4) to Fc-III relative to pure IgG1 [6]: binds Fc-III less well than pure IgG1
Binding to murine IgG1 [7]: binds relatively poorly
Fluorescence intensity increase ([8]; 100 nM probe in CHO-CCF, 2.5 g/L human IgG): ~ 1.8 fold
Limit of detection compared with HPLC or ELISA ([8]; IgG in CHO-CCF): comparable to those of HPLC or ELISA
Limit of detection by fluorescence intensity ([8]; human IgG, 100 nM probe in CHO-CCF, signal > blank intensity + 3StdDev of blank): 0.00025 g/L
Fluorescence intensity increase on addition of HPβCD [9]: 2.1 fold
Fold increase in fluorescence intensity at lowest IgG concentration ([10]; 25 nM probe, 0.00025 g/L IgG): 1.16 fold
Linear quantitation range (IgG concentration) ([10]; 2000 nM Fc-III probe, listed as fluorescein labeled Fc-III): 0.025 to 0.1 g/L

SpA: unlabeled Staphylococcal protein A, competitor binding to the same location on Fc as Fc-III
Fluorescence intensity of Fc-III/IgG mixture with 500 nM SpA ([11]; 500 nM SpA): fell to that of free Fc-III probe
Effect of unlabeled SpA on emission intensity of IgG/Fc-III probe mixture ([11]; SpA 0.02 nM to 1 µM in PBS): markedly diminished

fluorescein-labeled protein A (SpA): fluorescein-labeled protein A, literature comparison
IgG binding-induced fluorescence enhancement of fluorescein-labeled protein A [12]: IgG binding-induced fluorescence enhancement
